Data published in PMC5042352 (Analytical methods : advancing methods and applications, 2016).
Read-outs that look alike come from different tables or passages of the source.

Assays:
[1] = Stability of the analytes in human plasma at QC levels; type: in vitro ADME; settings: for Short-term Dev. (%) / Short-term MCM ± SD: 6 h, r.t.; for Short-term Dev. (%) / Short-term MCM ± SD / Long-term Dev. (%) / Long-term MCM ± SD / Freeze–thaw Dev. (%) / Freeze–thaw MCM ± SD: human plasma; for Short-term Dev. (%) / Short-term MCM ± SD / Long-term Dev. (%) / Long-term MCM ± SD / The autosampler Dev. (24h, %) / The autosampler MCM ± SD (24h) / The autosampler Dev. (48h, %) / The autosampler MCM ± SD (48h) / Freeze–thaw Dev. (%) / Freeze–thaw MCM ± SD: n = 5; for Long-term Dev. (%) / Long-term MCM ± SD: 40 days; for Long-term Dev. (%) / Long-term MCM ± SD / Freeze–thaw Dev. (%) / Freeze–thaw MCM ± SD: −40 °C; for The autosampler Dev. (24h, %) / The autosampler MCM ± SD (24h) / The autosampler Dev. (48h, %) / The autosampler MCM ± SD (48h): autosampler r.t.; for Freeze–thaw Dev. (%) / Freeze–thaw MCM ± SD: four cycles
Outline: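 QC plasma made by spiking working solution into drug-free human plasma (1:9); the phosphate ester is pre-stabilised with 2M sodium cacodylate and 50% KF. Freeze-thaw: frozen at −40 °C for 24 h, thawed at 25 °C. Short-term: 6 h at room temperature. Long-term: −40 °C for 40 days. Quantified by UPLC-MS/MS against 1/x-weighted analyte/IS peak-area-ratio calibration curves.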

[2] = reported; cited from earlier work
[3] = type: in vivo, human (Chinese male healthy subjects); settings: mean ± SD, n = 23

Short-term Dev. (%) ([1]; high QC) | Short-term MCM ± SD ([1]; high QC) | Long-term Dev. (%) ([1]; high QC) | Long-term MCM ± SD ([1]; high QC) | The autosampler Dev. (24h, %) ([1]; high QC) [%] | The autosampler MCM ± SD (24h) ([1]; high QC) | The autosampler Dev. (48h, %) ([1]; high QC) [%] | The autosampler MCM ± SD (48h) ([1]; high QC) | Freeze–thaw Dev. (%) ([1]; high QC) | Freeze–thaw MCM ± SD ([1]; high QC) | Short-term Dev. (%) ([1]; low QC) | Short-term MCM ± SD ([1]; low QC) | Long-term Dev. (%) ([1]; low QC) | Long-term MCM ± SD ([1]; low QC) | The autosampler Dev. (24h, %) ([1]; low QC) [%] | The autosampler MCM ± SD (24h) ([1]; low QC) | The autosampler Dev. (48h, %) ([1]; low QC) [%] | The autosampler MCM ± SD (48h) ([1]; low QC) | Freeze–thaw Dev. (%) ([1]; low QC) | Freeze–thaw MCM ± SD ([1]; low QC) | SMILES | other results
−0.51 | 44.42 ± 0.893 × 10^−9 mol·dm^−3 | 4.01 | 46.43 ± 1.399 × 10^−9 mol·dm^−3 | −6.84 | 41.59 ± 1.016 × 10^−9 mol·dm^−3 | −2.95 | 43.33 ± 1.131 × 10^−9 mol·dm^−3 | 0.68 | 44.94 ± 1.177 × 10^−9 mol·dm^−3 | 4.0 | 0.258 ± 0.048 × 10^−9 mol·dm^−3 | −3.2 | 0.240 ± 0.012 × 10^−9 mol·dm^−3 | −11.2 | 0.220 ± 0.016 × 10^−9 mol·dm^−3 | −10.4 | 0.222 ± 0.020 × 10^−9 mol·dm^−3 | 11.2 | 0.276 ± 0.042 × 10^−9 mol·dm^−3 | CCC(=O)OCC(=O)[C@@]1(OC(=O)CC)[C@@H](C)C[C@H]2[C@@H]3CCC4=CC(=O)C=C[C@]4(C)[C@@]3(F)[C@@H](O)C[C@@]21C [BDP, betamethasone dipropionate] | Short-term Dev. (%) ([1]; middle QC): 2.04%; Short-term MCM ± SD ([1]; middle QC): 4.746 ± 0.155 × 10^−9 mol·dm^−3; Long-term Dev. (%) ([1]; middle QC): 1.80%; Long-term MCM ± SD ([1]; middle QC): 4.734 ± 0.141 × 10^−9 mol·dm^−3; The autosampler Dev. (24h, %) ([1]; middle QC): −7.45%; The autosampler MCM ± SD (24h) ([1]; middle QC): 4.304 ± 0.123 × 10^−9 mol·dm^−3; The autosampler Dev. (48h, %) ([1]; middle QC): −5.68%; The autosampler MCM ± SD (48h) ([1]; middle QC): 4.387 ± 0.103 × 10^−9 mol·dm^−3; Freeze–thaw Dev. (%) ([1]; middle QC): 3.45%; Freeze–thaw MCM ± SD ([1]; middle QC): 4.811 ± 0.135 × 10^−9 mol·dm^−3; elimination half-life time [2]: 25.8 min
8.02 | 64.74 ± 5.074 × 10^−9 mol·dm^−3 | −12.3 | 52.55 ± 2.816 × 10^−9 mol·dm^−3 | −10.82 | 53.47 ± 2.906 × 10^−9 mol·dm^−3 | 6.68 | 63.95 ± 3.102 × 10^−9 mol·dm^−3 | 5.54 | 63.29 ± 2.673 × 10^−9 mol·dm^−3 | 9.63 | 0.610 ± 0.048 × 10^−9 mol·dm^−3 | 7.34 | 0.597 ± 0.064 × 10^−9 mol·dm^−3 | 5.04 | 0.584 ± 0.056 × 10^−9 mol·dm^−3 | 2.29 | 0.569 ± 0.087 × 10^−9 mol·dm^−3 | 3.67 | 0.577 ± 0.038 × 10^−9 mol·dm^−3 | C[C@H]1C[C@H]2[C@@H]3CCC4=CC(=O)C=C[C@]4(C)[C@@]3(F)[C@@H](O)C[C@]2(C)[C@@]1(O)C(=O)CO [BOH, betamethasone] | AUC0–∞ ([3]; Reference formulation): 915.3 ± 206.5 × 10^−9 mol·dm^−3·h^−1; AUC0–∞ ([3]; Test formulation): 856.6 ± 269.4 × 10^−9 mol·dm^−3·h^−1; AUC0–t ([3]; Test formulation, t = 4 h (BDP), 120 h (BOH), 360 h (B17P)): 820.2 ± 249.4 × 10^−9 mol·dm^−3·h^−1; Short-term Dev. (%) ([1]; middle QC): 8.82%; Short-term MCM ± SD ([1]; middle QC): 10.87 ± 0.633 × 10^−9 mol·dm^−3; Long-term Dev. (%) ([1]; middle QC): 5.78%; Long-term MCM ± SD ([1]; middle QC): 10.57 ± 0.577 × 10^−9 mol·dm^−3; The autosampler MCM ± SD (24h) ([1]; middle QC): 10.20 ± 0.505 × 10^−9 mol·dm^−3; The autosampler Dev. (48h, %) ([1]; middle QC): 3.89%; The autosampler MCM ± SD (48h) ([1]; middle QC): 10.38 ± 0.513 × 10^−9 mol·dm^−3; Freeze–thaw Dev. (%) ([1]; middle QC): 4.88%; Freeze–thaw MCM ± SD ([1]; middle QC): 10.48 ± 0.645 × 10^−9 mol·dm^−3

SMILES | Short-term Dev. (%) ([1]; high QC) | Short-term MCM ± SD ([1]; high QC) | Long-term Dev. (%) ([1]; high QC) | Long-term MCM ± SD ([1]; high QC) | The autosampler Dev. (24h, %) ([1]; high QC) [%] | The autosampler MCM ± SD (24h) ([1]; high QC) | The autosampler Dev. (48h, %) ([1]; high QC) [%] | The autosampler MCM ± SD (48h) ([1]; high QC) | Freeze–thaw Dev. (%) ([1]; high QC) | Freeze–thaw MCM ± SD ([1]; high QC) | Short-term Dev. (%) ([1]; low QC) | Short-term MCM ± SD ([1]; low QC) | Long-term Dev. (%) ([1]; low QC) | Long-term MCM ± SD ([1]; low QC) | The autosampler Dev. (24h, %) ([1]; low QC) [%] | The autosampler MCM ± SD (24h) ([1]; low QC) | The autosampler Dev. (48h, %) ([1]; low QC) [%] | The autosampler MCM ± SD (48h) ([1]; low QC) | Freeze–thaw Dev. (%) ([1]; low QC) | Freeze–thaw MCM ± SD ([1]; low QC) | other results
C[C@H]1C[C@H]2[C@@H]3CCC4=CC(=O)C=C[C@]4(C)[C@@]3(F)[C@@H](O)C[C@]2(C)[C@@]1(O)C(=O)COP(=O)([O-])[O-].[Na+].[Na+] [BSP, betamethasone sodium phosphate] | −3.78 | 310.9 ± 14.43 × 10^−9 mol·dm^−3 | −1.02 | 320.0 ± 10.35 × 10^−9 mol·dm^−3 | −2.94 | 313.6 ± 35.39 × 10^−9 mol·dm^−3 | 11.19 | 359.2 ± 22.46 × 10^−9 mol·dm^−3 | −2.50 | 315.1 ± 4.665 × 10^−9 mol·dm^−3 | −1.19 | 4.988 ± 0.250 × 10^−9 mol·dm^−3 | −1.07 | 4.994 ± 0.560 × 10^−9 mol·dm^−3 | 4.03 | 5.252 ± 0.696 × 10^−9 mol·dm^−3 | 10.63 | 5.585 ± 0.616 × 10^−9 mol·dm^−3 | −2.84 | 4.905 ± 0.357 × 10^−9 mol·dm^−3 | Short-term Dev. (%) ([1]; middle QC): −2.55%; Short-term MCM ± SD ([1]; middle QC): 39.36 ± 5.767 × 10^−9 mol·dm^−3; Long-term Dev. (%) ([1]; middle QC): −1.06%; Long-term MCM ± SD ([1]; middle QC): 39.94 ± 5.576 × 10^−9 mol·dm^−3; The autosampler Dev. (24h, %) ([1]; middle QC): 1.08%; The autosampler MCM ± SD (24h) ([1]; middle QC): 40.83 ± 5.209 × 10^−9 mol·dm^−3; The autosampler Dev. (48h, %) ([1]; middle QC): 9.88%; The autosampler MCM ± SD (48h) ([1]; middle QC): 44.38 ± 5.581 × 10^−9 mol·dm^−3; Freeze–thaw Dev. (%) ([1]; middle QC): −2.67%; Freeze–thaw MCM ± SD ([1]; middle QC): 39.30 ± 5.785 × 10^−9 mol·dm^−3; stability in human blank plasma ([1]; without stabilizer (sodium cacodylate, potassium fluoride)): labile
